Source: PubChem BioAssay (Broad Institute)
Rows were chosen to be rich in hits. Some 1.2% of all compounds tested hit in one or more screens of this group.
CAL PDZ FP-1 = CAL PDZ (human) peptide binding inhibition; Q9HD26; purified CAL PDZ, TMR-peptide fluorescence polarization, 1 h; inhibition, % at 24.9 µM; actives 0.92% (n = 300,000);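 active = mean inhibition of at least 30% with at least half of replicates also reaching 30%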
CAL PDZ FP-2 = human CAL PDZ-peptide interaction inhibition; purified CAL PDZ, TMR-peptide fluorescence polarization, 1 h; actives 0.02% (n = 330,000); inhibition, % at 20 µM; AID 504414;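 active = highest replicate inhibition of at least 40%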
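Material – purified CerCALP PDZ construct · Detection – FP readout, S and P plane fluorescence · Measure – percent inhibition from loss of millipolarization · Controls – unlabelled peptide for full inhibition, DMSO wells as neutral · Probe or stimulus – TMR-labelled reporter peptide T*-PRC34 bound in PDZ groove · Times – 1 h at RT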
ARNT-TACC3 inh = disrupts binding between human ARNT and TACC3; AlphaScreen His-ARNT PAS-B/GST-TACC3 binding, luminescence; TACC3 fragment carries E629A point mutation; inhibition, % at 9.99 µM; actives 0.66% (n = 390,000); AID 623870;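 active = mean inhibition of replicates at least 50% and at least half of replicates each reaching 50%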
Each line names hits and unclear results; the compound was inactive in the other large screens.

COc1ccc(NC(=O)Nc2ccc3c(c2)[C@H]2C[C@@H](CC(=O)NC4CCCC4)O[C@@H](CO)[C@H]2O3)cc1	none (no result: CAL PDZ FP-1, CAL PDZ FP-2)
COC(=O)[C@H]1[C@H](CO)[C@H]2Cn3c(cccc3=O)[C@H]2N1C(=O)C1CCCCC1	none (no result: CAL PDZ FP-1, CAL PDZ FP-2)
COCC(=O)Nc1ccc2c(c1)C(=O)N(C)C[C@@H](OC)[C@@H](C)CN(CCC(F)(F)F)[C@H](C)CO2	none (no result: CAL PDZ FP-1, CAL PDZ FP-2)
COCCCNC(=O)C1CCC(=O)N(c2ccc3c(c2)OCO3)C1c1ccc(OC)cc1 (stereo not drawn)	CAL PDZ FP-1 active
CSc1nc2sc3c(c2c(=O)n1C)CCC3	CAL PDZ FP-1 71
O=C(NCCC1=CCCCC1)C1CCC(CNS(=O)(=O)c2ccccc2)CC1 (stereo not drawn)	none
O=C(C1=NN[C@@H]2C(=O)N(c3ccccc3C(F)(F)F)C(=O)[C@H]12)c1cnccn1	CAL PDZ FP-1 123
CC(C)[C@@H](N)C(=O)N/N=C/c1ccc2nccnc2c1	none
CO[C@@H]1CN(C)C(=O)c2cc(NC(=O)c3cc(C)on3)ccc2OC[C@@H](C)NC[C@@H]1C	none (no result: CAL PDZ FP-1, CAL PDZ FP-2)
COc1cccc(S(=O)(=O)Nc2ccc3c(c2)C(=O)N(C)[C@H]2CC[C@H](CC(=O)O)O[C@H]2CO3)c1	none (no result: CAL PDZ FP-1, CAL PDZ FP-2)
O=C(Nc1ccc(N2CCCCCC2)cc1)c1cccc(S(=O)(=O)N2CCOCC2)c1	CAL PDZ FP-1 36 (no result: ARNT-TACC3 inh)
COc1ccc(CNC(=O)CCN2C(=S)NC(C)(C)CC2C)cc1 (stereo not drawn)	CAL PDZ FP-1 64.9
O=C(Nc1ccc(N2CCOCC2)c(Cl)c1)c1ccc(Cl)cc1	none
O=C(N/N=C/c1cc(Br)cc(Br)c1O)c1cccc(S(=O)(=O)N2CCOCC2)c1	none
COc1ccc(CN(C)C[C@@H]2OCCCC[C@@H](C)Oc3ccc(NS(=O)(=O)c4ccc(OC)cc4)cc3C(=O)N([C@H](C)CO)C[C@H]2C)cc1	none (no result: CAL PDZ FP-1, CAL PDZ FP-2)
CO[C@H]1CN(C)C(=O)c2cc(NS(=O)(=O)CC(F)(F)F)ccc2OC[C@@H](C)N(C(=O)c2ccc3c(c2)OCO3)C[C@H]1C	none (no result: CAL PDZ FP-1, CAL PDZ FP-2)
Cc1onc(-c2c(F)cccc2Cl)c1C(=O)NCc1ccccn1	CAL PDZ FP-1 88
COc1cccc(-c2cccc(-c3nc(C(=O)O)cc4c3[C@H](CCO)N(S(=O)C(C)(C)C)C4)c2)c1 (stereo partly drawn)	none (no result: CAL PDZ FP-1, CAL PDZ FP-2)
Cc1ccc(NCc2ccc(O)c3ncccc23)cc1	none
CNC(=O)CC1C(=O)N(c2ccc(Cl)cc2)C(=S)N1NC(=O)c1cccc(F)c1 (stereo not drawn)	none
Nc1c(N2CCCC2)cc(Cl)c2nonc12	ARNT-TACC3 inh 37
O=C([C@H]1[C@H](CO)[C@H]2Cn3c(cccc3=O)[C@H]2N1Cc1ccccc1Cl)N1CCCCC1	none (no result: CAL PDZ FP-1, CAL PDZ FP-2)
NC(=O)c1c(NC(=O)c2ccccc2C(=O)O)sc2c1CCCC2	none
COc1ccc(Br)cc1/C=N/n1c(C)nc2ccccc2c1=O	none
C[C@@H]1CN([C@@H](C)CO)C(=O)c2cc(NC(=O)Cc3ccccc3)ccc2O[C@H]1CN(C)Cc1ccc(C(=O)O)cc1	none (no result: CAL PDZ FP-1, CAL PDZ FP-2)
Cc1ccc(N=Nc2c(N)[nH]n3c(=O)cc(-c4ccccc4)nc23)cc1	none
Cc1[nH]c(=O)[nH]c(=O)c1/C=N/NC(=O)[C@H](C)N	ARNT-TACC3 inh 47
O=C(Nc1ccc(F)cc1F)C1CCCN1S(=O)(=O)c1cccc2nsnc12 (stereo not drawn)	none
C[C@@H]1CN([C@@H](C)CO)C(=O)c2cc(NS(=O)(=O)c3cn(C)cn3)ccc2O[C@H]1CN(C)Cc1ccccc1	none (no result: CAL PDZ FP-1, CAL PDZ FP-2)
COc1ccc(NC(=O)CSc2nc3sc(C)cc3c(=O)n2C)c(OC)c1	CAL PDZ FP-1 80
CO[C@H]1CN(C)C(=O)c2ccc(NS(=O)(=O)c3ccccc3)cc2OC[C@@H](C)N(C)C[C@H]1C	none (no result: CAL PDZ FP-1, CAL PDZ FP-2)
COc1cc(C=CC(=O)OCC=Cc2ccc3c(c2)OCO3)cc(OC)c1OC	none (no result: CAL PDZ FP-1, ARNT-TACC3 inh)
Cc1ccc(O)c(C(CC(=O)NC(C)C)c2ccccc2)c1 (stereo not drawn)	none
COc1ccc(NC(=O)CN(C)CC(=O)Nc2ccc(Cl)c(S(=O)(=O)N(C)C)c2)cc1	CAL PDZ FP-1 39.9
COc1ccc(C(CCN2CCCC(C)C2)c2c(OC)cc(OC)c3c(-c4ccccc4)cc(=O)oc23)cc1 (stereo not drawn)	none
Cn1nc([N+](=O)[O-])nc1Sc1cccc2cccnc12	ARNT-TACC3 inh 63.3
CCOc1ccc(C2N(c3cc(C)on3)C(=O)C3CCCN32)cc1OC (stereo not drawn)	none
Cc1c(N=NC2=C(O)CCCC2=O)c(=O)n(-c2ccccc2)n1C	ARNT-TACC3 inh 63
O=C(NCC1(N2CCCCC2)CCCCC1)c1ccc(NS(=O)(=O)c2ccccc2)cc1	ARNT-TACC3 inh active
C[C@H]1CN([C@@H](C)CO)C(=O)c2cccc(NC(=O)c3ccc(-c4nccs4)cc3)c2O[C@@H]1CN(C)S(C)(=O)=O	none (no result: CAL PDZ FP-1, CAL PDZ FP-2)
CC(C)(C)c1cc(C(=O)NNC(=O)c2ccc(Cl)cc2)no1	none
